Where “and” joins values, the source holds several entries; their conditions need not be identical. Identical values can stand only once.
Columns and labels:
[1] = (§1) Biodistribution of compound in mice excretion after 0.17 hr of intravenous injection; format: ADME, organism-based; conditions: mouse, excretion (excreta, not specified further), read-out: ID
Method in brief: (§2)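 BALB/c mice (about 25 g), n = 4. Free ¹¹¹In- or ⁶⁷Ga-labeled compound (50–100 μL, about 100 000 cpm) was injected into a tail vein. Mice were held in separate cages and killed by cervical dislocation, with blood and cumulative excreta collected. Tissues were rinsed, blotted, weighed and γ-counted, with blood background subtracted (blood volume 8.0%). Values are % injected dose ± SD.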

Mus musculus [2] = assay: as §1; format: ADME, organism-based; conditions: in vivo, 0.17 h; method in brief: as §2
Mus musculus [3] = assay: Biodistribution of compound in mice leg muscle after 21 hr of intravenous injection; format: ADME, organism-based, Muscle tissue; conditions: in vivo; method in brief: as §2
Mus musculus [4] = assay: Biodistribution in mice fat, after 24 hr of intravenous administration of 1-2 ug of compound (entrapped in bovine brain sphingomyelin/ cholesterol multilamellar vehicles); format: ADME, organism-based; conditions: in vivo
Method in brief: (§3)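 BALB/c mice (about 25 g), 3–5 per group, given 50–100 μL tail-vein injection of 111In-labeled conjugate entrapped in SM/CH (2:1 mol/mol) multilamellar vesicles, approx. 100 000 cpm; dose 1–2 μg phospholipid/g body weight. Killed by cervical dislocation at set times; blood, cumulative excretion and rinsed, blotted, weighed tissues γ-counted, blood background subtracted. Result is % injected dose ± SD.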

Mus musculus [5] = assay: Biodistribution of compound in mice skin after 0.17 hr of intravenous injection; format: ADME, organism-based, Zone of skin; conditions: in vivo; method in brief: as §2
Mus musculus [6] = assay: Biodistribution in mice heart, after 12 hr of intravenous administration of compound (entrapped in bovine brain sphingomyelin/ cholesterol multilamellar vehicles); format: ADME, organism-based; conditions: in vivo; method in brief: as §3
Mus musculus [7] = assay: Biodistribution of compound in mice intestine after 21 hr of intravenous injection; format: ADME, organism-based; conditions: in vivo; method in brief: as §2
Mus musculus [8] = assay: Biodistribution in mice brain, after 48 hr of intravenous administrating 1-2 ug of compound (entrapped in bovine brain sphingomyelin/ cholesterol multilamellar vehicles); format: ADME, organism-based; conditions: in vivo; method in brief: as §3
Mus musculus [9] = assay: Biodistribution of compound in mice liver after 21 hr of intravenous injection; format: ADME, organism-based; conditions: in vivo; method in brief: as §2
Mus musculus [10] = assay: Biodistribution in mice leg muscle, after 1 hr of intravenous administration of 1-2 ug ofcompound (entrapped in bovine brain sphingomyelin/ cholesterol multilamellar vehicles); format: ADME, organism-based, Muscle tissue; conditions: in vivo; method in brief: as §3
Mus musculus [11] = assay: Biodistribution in mice brain, after 1 hr of intravenous administrating 1-2 ug of compound (entrapped in bovine brain sphingomyelin/ cholesterol multilamellar vehicles); format: ADME, organism-based; conditions: in vivo; method in brief: as §3
Mus musculus [12] = assay: Biodistribution of compound in mice blood after 1 hr of intravenous injection; format: ADME, organism-based; conditions: in vivo; method in brief: as §2
Mus musculus [13] = assay: Biodistribution of compound in mice liver after 0.17 hr of intravenous injection; format: ADME, organism-based; conditions: in vivo; method in brief: as §2
Mus musculus [14] = assay: Biodistribution of compound in mice blood after 21 hr of intravenous injection; format: ADME, organism-based; conditions: in vivo; method in brief: as §2
Mus musculus [15] = assay: Biodistribution of compound in mice carcass after 1 hr of intravenous injection; format: ADME, organism-based; conditions: in vivo; method in brief: as §2
[16] = Biodistribution in mice excretion, after 24 hr of intravenous administration of 1-2 ug of ofcompound (entrapped in bovine brain sphingomyelin/ cholesterol multilamellar vehicles); format: ADME, organism-based; conditions: mouse, excretion (excreta, not specified further), read-out: ID; method in brief: as §3
Mus musculus [17] = assay: Biodistribution in mice fat, after 1 hr of intravenous administration of 1-2 ug ofcompound (entrapped in bovine brain sphingomyelin/ cholesterol multilamellar vehicles); format: ADME, organism-based; conditions: in vivo; method in brief: as §3
Mus musculus [18] = assay: Biodistribution in mice lung, after 48 hr of intravenous administration of 1-2 ug of compound (entrapped in bovine brain sphingomyelin/ cholesterol multilamellar vehicles); format: ADME, organism-based; conditions: in vivo; method in brief: as §3
Mus musculus [19] = assay: Biodistribution in mice intestine, after 1 hr of intravenous administration of 1-2 ug of compound (entrapped in bovine brain sphingomyelin/ cholesterol multilamellar vehicles); format: ADME, organism-based; conditions: in vivo; method in brief: as §3
Mus musculus [20] = assay: Biodistribution of compound in mice tail after 0.17 hr of intravenous injection; format: ADME, organism-based; conditions: in vivo; method in brief: as §2
Mus musculus [21] = assay: Biodistribution in mice leg muscle, after 24 hr of intravenous administration of 1-2 ug of compound (entrapped in bovine brain sphingomyelin/ cholesterol multilamellar vehicles); format: ADME, organism-based, Muscle tissue; conditions: in vivo; method in brief: as §3
Mus musculus [22] = assay: Biodistribution of compound in mice spleen after 1 hr of intravenous injection; format: ADME, organism-based; conditions: in vivo; method in brief: as §2
Mus musculus [23] = assay: Biodistribution in mice kidneys, after 24 hr of intravenous administration of 1-2 ug of compound (entrapped in bovine brain sphingomyelin/ cholesterol multilamellar vehicles); format: ADME, organism-based, Kidney; conditions: in vivo; method in brief: as §3
Mus musculus [24] = assay: Biodistribution of compound in mice skin after 1 hr of intravenous injection; format: ADME, organism-based, Zone of skin; conditions: in vivo; method in brief: as §2
Mus musculus [25] = assay: Biodistribution in mice spleen, after 1 hr of intravenous aadministration of 1-2 ug of compound (entrapped in bovine brain sphingomyelin/ cholesterol multilamellar vehicles); format: ADME, organism-based; conditions: in vivo; method in brief: as §3
Mus musculus [26] = assay: Biodistribution of compound in mice spleen after 0.17 hr of intravenous injection; format: ADME, organism-based; conditions: in vivo; method in brief: as §2
[27] = (§4) Biodistribution of compound in mice excretion after 21 hr of intravenous injection; format: ADME, organism-based; conditions: mouse, excretion (excreta, not specified further), read-out: ID; method in brief: as §2
Mus musculus [28] = assay: as §4; format: ADME, organism-based; conditions: in vivo, 21 h; method in brief: as §2
Mus musculus [29] = assay: Biodistribution of compound in mice leg muscle after 0.17 hr of intravenous injection; format: ADME, organism-based, Muscle tissue; conditions: in vivo; method in brief: as §2
Mus musculus [30] = assay: Biodistribution in mice lung, after 1 hr of intravenous administration of 1-2 ug of compound (entrapped in bovine brain sphingomyelin/ cholesterol multilamellar vehicles); format: ADME, organism-based; conditions: in vivo; method in brief: as §3
Mus musculus [31] = assay: Biodistribution of compound in mice leg muscle after 1 hr of intravenous injection; format: ADME, organism-based, Muscle tissue; conditions: in vivo; method in brief: as §2
Mus musculus [32] = assay: Biodistribution in mice liver, after 12 hr of intravenous administration of 1-2 ug of compound (entrapped in bovine brain sphingomyelin/ cholesterol multilamellar vehicles); format: ADME, organism-based; conditions: in vivo; method in brief: as §3
Mus musculus [33] = assay: Biodistribution of compound in mice carcass after 21 hr of intravenous injection; format: ADME, organism-based; conditions: in vivo; method in brief: as §2
Mus musculus [34] = assay: Biodistribution in mice spleen, after 48 hr of intravenous administration of 1-2 ug of compound (entrapped in bovine brain sphingomyelin/ cholesterol multilamellar vehicles); format: ADME, organism-based; conditions: in vivo; method in brief: as §3
Mus musculus [35] = assay: Biodistribution in mice stomach, after 1 hr of intravenous administration of 1-2 ug of compound (entrapped in bovine brain sphingomyelin/ cholesterol multilamellar vehicles); format: ADME, organism-based; conditions: in vivo; method in brief: as §3
[36] = (§5) Biodistribution of compound in mice excretion after 1 hr of intravenous injection; format: ADME, organism-based; conditions: mouse, excretion (excreta, not specified further), read-out: ID; method in brief: as §2
Mus musculus [37] = assay: as §5; format: ADME, organism-based; conditions: in vivo, 1 h; method in brief: as §2
Mus musculus [38] = assay: Biodistribution in mice heart, after 24 hr of intravenous administration of 1-2 ug of compound (entrapped in bovine brain sphingomyelin/ cholesterol multilamellar vehicles); format: ADME, organism-based; conditions: in vivo; method in brief: as §3
Mus musculus [39] = assay: Biodistribution in mice intestine, after 12 hr of intravenous administration of 1-2 ug of compound (entrapped in bovine brain sphingomyelin/ cholesterol multilamellar vehicles); format: ADME, organism-based; conditions: in vivo; method in brief: as §3
Mus musculus [40] = assay: Biodistribution in mice skin, after 48 hr of intravenous administration of 1-2 ug ofcompound (entrapped in bovine brain sphingomyelin/ cholesterol multilamellar vehicles); format: ADME, organism-based, Zone of skin; conditions: in vivo; method in brief: as §3
Mus musculus [41] = assay: Biodistribution in mice brain, after 12 hr of intravenous administration of 1-2 ug of compound (entrapped in bovine brain sphingomyelin/ cholesterol multilamellar vehicles); format: ADME, organism-based; conditions: in vivo; method in brief: as §3
Mus musculus [42] = assay: Biodistribution in mice stomach, after 24 hr of intravenous administration of 1-2 ug of ofcompound (entrapped in bovine brain sphingomyelin/ cholesterol multilamellar vehicles); format: ADME, organism-based; conditions: in vivo
Method in brief: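 BALB/c mice (about 25 g), groups of 2–5. Compound ¹¹¹In-loaded into SM/CH (2:1, mol/mol) multilamellar vesicles, given as a single tail-vein injection. Lipid dose was 1–2 μg phospholipid/g body weight, in 50–100 μL carrying about 100 000 cpm. Mice were killed by cervical dislocation. Organs were rinsed, blotted, weighed and γ-counted, with blood background subtracted. Values are % injected dose ± SD.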

dose excreted at 0.17 h [1]: 3.6%
ID (Mus musculus [2]): 3.2%
ID (Mus musculus [3]): 0.2% and 0.3%
ID (Mus musculus [4]): 0.4%
ID (Mus musculus [5]): 15.6% and 15.1%
ID (Mus musculus [6]): 0%
ID (Mus musculus [7]): 2.2% and 5.8%
ID (Mus musculus [8]): 0.2%
ID (Mus musculus [9]): 0.4% and 2.1%
ID (Mus musculus [10]): 0.3%
ID (Mus musculus [11]): 0%
ID (Mus musculus [12]): 1.1% and 4.5%
ID (Mus musculus [13]): 0.6% and 1.3%
ID (Mus musculus [14]): 1% and 0.7%
ID (Mus musculus [15]): 4.1% and 9.1%
dose excreted at 24 h [16]: 0%
ID (Mus musculus [17]): 0.3%
ID (Mus musculus [18]): 0.2%
ID (Mus musculus [19]): 0.7%
ID (Mus musculus [20]): 3.8% and 3.7%
ID (Mus musculus [21]): 0.2%
ID (Mus musculus [22]): 0.1% and 0%
ID (Mus musculus [23]): 0.5%
ID (Mus musculus [24]): 5.8% and 7.7%
ID (Mus musculus [25]): 3.9%
ID (Mus musculus [26]): 0.2% and 0.1%
dose excreted at 21 h [27]: 77.1%
ID (Mus musculus [28]): 69.5%
ID (Mus musculus [29]): 3.2% and 3.1%
ID (Mus musculus [30]): 0.4%
ID (Mus musculus [31]): 0.8% and 1.3%
ID (Mus musculus [32]): 73.6%
ID (Mus musculus [33]): 0.8% and 3%
ID (Mus musculus [34]): 2.9%
ID (Mus musculus [35]): 0.8%
dose excreted at 1 h [36]: 50.7%
ID (Mus musculus [37]): 50%
ID (Mus musculus [38]): 0%
ID (Mus musculus [39]): 1%
ID (Mus musculus [40]): 2.8%
ID (Mus musculus [41]): 0%
ID (Mus musculus [42]): 0.1%
SMILES: NCCNC(=O)CN(CCN(CCN(CC(=O)O)CC(=O)O)CC(=O)O)CC(=O)O
